Screens: PubChem, Sanford-Burnham Center for Chemical Genomics
bIAP inhibitor = blocks bovine intestinal alkaline phosphatase activity; purified bovine IAP, CDP-star luminescence, 30 min; 190,000 tested, under 10 active; inhibition, % at 20 µM;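 active = over 50% inhibition of intestinal alkaline phosphatase at 20 µM in the single-dose screen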
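Incubation: 30 min reaction at room temperature / Material: purified bovine intestinal alkaline phosphatase (IAP) enzyme / Input: enzyme at 1/65,000,000 dilution / Dosing: 20 µM single dose / Signal: CDP-star luminescence signal / Reagent: CDP-star chemiluminescent phosphatase substrate, 30 µM final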
hIAP activ = increases human intestinal alkaline phosphatase activity; P09923; purified human IAP, CDP-Star luminescence, 30 min; stronger effect = higher value; 1 = vehicle-only enzyme, 0 = enzyme-free background; activation factor at 10 µM; 330,000 tested, 0.16% active; AID 2524;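 active = activation factor of the enzyme at least 2-fold when tested at 20 µM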
Target sequence (P09923 whole entry, looked up): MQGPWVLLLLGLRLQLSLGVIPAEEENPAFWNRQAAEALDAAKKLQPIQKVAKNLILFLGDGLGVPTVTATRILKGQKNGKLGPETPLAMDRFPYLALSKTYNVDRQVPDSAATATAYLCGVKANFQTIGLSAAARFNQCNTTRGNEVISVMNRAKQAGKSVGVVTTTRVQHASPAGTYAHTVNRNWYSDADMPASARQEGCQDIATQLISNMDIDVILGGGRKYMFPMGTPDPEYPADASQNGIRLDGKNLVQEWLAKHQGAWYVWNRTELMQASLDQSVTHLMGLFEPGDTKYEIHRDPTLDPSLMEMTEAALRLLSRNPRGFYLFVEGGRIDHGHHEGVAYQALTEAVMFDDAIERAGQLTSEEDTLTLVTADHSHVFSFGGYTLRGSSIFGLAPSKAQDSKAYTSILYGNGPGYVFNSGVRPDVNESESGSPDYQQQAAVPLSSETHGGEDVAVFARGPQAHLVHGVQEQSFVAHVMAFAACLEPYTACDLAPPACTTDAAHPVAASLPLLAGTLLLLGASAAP
mIAP act = mouse IAP activation; AID 2805; 330,000 tested, 0.24% active; muIAP, CDP-Star luminescence, 30 min; stronger effect = higher value; 1 = vehicle-only enzyme signal, 0 = enzyme-free wells; activation factor at 10 µM;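 active = activation factor of at least 2 at 20 µM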
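System: Mouse IAP enzyme | Also added: CDP-Star substrate | Dosing: Compounds dispensed in DMSO | Schedule: 30 min enzyme-substrate-compound incubation at room temperature | Technique: Chemiluminescence readout | Control set: DMSO-only wells and no-enzyme negative control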
mIAP inh = mouse IAP inhibition; purified mouse IAP, CDP-Star luminescence, 30 min; inhibition, % at 10 µM; 330,000 tested, 0.2% active; AID 2806;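 active = inhibition of at least 40% at 10 µM in the primary screen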;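 also: plate controls were DMSO with enzyme for no effect and no enzyme wells for full effect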
bIAP act = intestinal alkaline phosphatase (bovine) activation; purified bovine IAP, CDP-star luminescence, 30 min; stronger effect = higher value; fold of DMSO-control signal, blank-subtracted; AID 1016; activation factor at 20 µM; 200,000 tested, 0.17% active;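 active = activation factor of 2 or more at 20 µM, a signal rise over negative controls twice the positive control's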
hIAP inh = human IAP inhibition; P09923; purified IAP, CDP-Star luminescence, 30 min; inhibition, % at 10 µM; 330,000 tested, 0.12% active; AID 2544;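 active = inhibition reaching a set limit with compound at 10 µM in the primary screen, cut at about 35% in these data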;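 also: plate controls were DMSO wells with enzyme for no effect and no-enzyme buffer wells for full effect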
An asterisk follows results filed as active; i = inactive; · = no result shown. Only some compounds are listed: those with a hit (about 0.72% of all), similar ones and a draw of the others.

SMILES | bIAP inhibitor | hIAP activ | mIAP act | mIAP inh | bIAP act | hIAP inh
COc1ccc(C(=O)NCCCNC(=O)c2ccccn2)cc1 | · | 0.922 | 0.979 | 2.1 | · | 7.8
Cc1cc(NC(=O)COC(=O)C2CCC2)no1 | 10.8 | 0.971 | 0.868 | 13.2 | 0.9 | 2.9
CCOC(=O)C1Nc2ccc(C(=O)O)cc2C2C=CCC12 (centres undefined) | · | 1.06 | 0.86 | 13.9 | · | -5.6
CCOC(=O)CN1C(=O)N[C@@H](c2ccco2)C(C(C)=O)=C1C | · | 1.03 | 1.06 | -5.7 | · | -3.3
COc1ccc(C2CC(c3ccccc3Br)=NN2c2ccc(S(N)(=O)=O)cc2)cc1 (centres undefined) | · | · | 1.17 | -17.2 | · | ·
Cn1cc(CN2CCC(n3nccc3NC(=O)CCc3ccccc3)CC2)cn1 | · | 1.13 | 1.04 | -4.1 | · | -13.1
CCc1ccc(OCC(=O)N/N=C(\C)c2ccc(-n3ccnc3)cc2)cc1 | -99.8 | 1.14 | 0.931 | 6.9 | 2* | -13.5
CC1CN(S(=O)(=O)c2ccc(C(=O)N(CCCN(C)C)c3nc4c(Cl)cccc4s3)cc2)CC(C)O1 (centres undefined) | · | 0.921 | 0.887 | 11.3 | · | 7.9
COc1ccc(Cn2c(C)c(C)c(C#N)c2NC(=O)Nc2cccc(C)c2)cc1 | -9.0 | 1.04 | 2.18* | -118.2 | 1.1 | -4.2
COCCn1c(CN2CCc3ccccc3C2)nc2c1c(=O)n(C)c(=O)n2C | 1.3 | 1.16 | 1.02 | -1.8 | 1 | -16.2
CC(O)c1cccc(NC(=O)CCC(=O)O)c1 (centres undefined) | 10.3 | 0.836 | 1.09 | -9.3 | 0.9 | 16.4
CC(=O)Nc1ccc(NC(=O)Nc2cccc(Cl)c2)cc1 | · | 1.22 | 1.73 | -72.6 | · | -22.0
CC(=O)c1ccc(C(=O)N2CCCC(N3CCN(c4ccc(F)cc4)CC3)C2)s1 (centres undefined) | · | 1.12 | 0.914 | 8.6 | · | -11.9
COc1cccc(NC(=O)NCCCSC2CCCCC2)c1 | 16.0 | 0.885 | 2.26* | -125.7 | 0.8 | 11.5
O=C(Oc1c(Br)cc([N+](=O)[O-])cc1Br)c1cccnc1 | -3.4 | 2.33* | 1 | -0.5 | 1 | -133.2
CNC(=O)N(O)C1N(/N=C/c2ccccc2O)C(=S)SC1(C)C (centres undefined) | · | 1.05 | 0.96 | 4.0 | · | -5.5
Cc1cccc(NC(=S)NNC(=S)NCc2ccccc2)c1 | 7.4 | 1.21 | 0.936 | 6.4 | 0.9 | -20.7
Cc1ccc(S(=O)(=O)N(C)C)cc1NC(=S)NC1CCCC(C)C1C (centres undefined) | 0.5 | 1.12 | 2.83* | -183.5 | 1 | -12.2
Cc1ccc(Cl)cc1NC(=S)NCCCSC1CCCCC1 | · | 1.04 | 3.11* | -210.7 | 0.4 | -3.7
O=C(N/N=C1\CCCc2ccccc21)C(O)c1ccccc1 (centres undefined) | 1.0 | 0.918 | 0.87 | 13.0 | 1 | 8.2
C=CCN1C(=O)/C(=C/c2ccc(-c3ccc(F)cc3)o2)SC1=S | · | 0.633 | 0.639 | 36.1 | · | 36.7*
Nc1nc(-c2ccco2)cs1 | 29.6 | 0.847 | 0.686 | 31.4 | 0.7 | 15.3
Cc1ccc(NC(=O)C(Cc2ccccc2)NC(=O)OCc2ccccc2)cc1C (centres undefined) | -3.2 | 1.07 | 2.11* | -110.7 | 1 | -7.0
N#Cc1cc2c(nc1SCc1cccc(Cl)c1)CCCCC2 | 26.2 | 1.02 | 0.594 | 40.6* | 0.7 | -2.0
COc1ccc(C2C(C(=O)Nc3cc(OC)c(OC)c(OC)c3)c3ccccc3C(=O)N2C)cc1 (centres undefined) | -123.4 | 1.36 | 2.02* | -101.7 | 2.2* | -35.6
SMILES | bIAP inhibitor | hIAP activ | mIAP act | mIAP inh | bIAP act | hIAP inh
CCN(CC)S(=O)(=O)c1ccc(C)c(NC(=S)NC2CCCCC2)c1 | · | 1.03 | 2.04* | -104.1 | · | -3.2
C[C@@H]1CN([C@@H](C)CO)C(=O)Cc2cc(NC(=O)Nc3cccc4ccccc34)ccc2O[C@@H]1CN(C)S(C)(=O)=O | · | 0.874 | 2.27* | -127.0 | · | 12.6
COc1ccc(C2=NOC(Cn3nc(-c4ccccc4)cc3C(=O)NCc3cccc(C(F)(F)F)c3)C2)cc1 (centres undefined) | · | 1.08 | 3.24* | -223.7 | · | -8.3
Cc1ccc(CC2CC(=O)N(c3ccc(C)cc3)C2=O)cc1 (centres undefined) | 5.0 | 0.987 | 1 | -0.4 | 0.9 | 1.3
C#CCOCCOCCOCCNc1nc(N2CCN(C(=O)[C@H](Cc3cc4ccccc4[nH]3)n3cc([C@@H](N)C(C)CC)nn3)CC2)nc(N2CCN(C(=O)[C@H](Cc3cc4ccccc4[nH]3)n3cc([C@@H](N)CC(C)C)nn3)CC2)n1 (some centres undefined) | -441.6 | 0.869 | 1.44 | -43.9 | 5.4* | 13.1
CC1CCCN(C(C(=O)Nc2ccc3c(c2)OCO3)c2ccccc2)C1 (centres undefined) | -113.4 | 0.761 | 1.31 | -31.5 | 2.1* | 23.9
COc1ccc(C(=O)/C(=C/c2cccs2)c2nc3ccccc3o2)cc1 | -1.8 | 0.881 | 0.545 | 45.5* | 1 | 11.9
O=C(CCCN1C(=O)/C(=C\c2ccccc2)SC1=S)Nc1ccc(O)cc1C(=O)O | · | 1.03 | 1 | -0.4 | · | -3.5
S=C(NCCCc1ccccc1)Nc1ccccc1 | · | 1.13 | 1.18 | -17.9 | · | -13.1
O=C(CCC(=O)OCC(F)(F)C(F)F)Nc1ccccc1F | 0.2 | 0.932 | 0.929 | 7.1 | 1 | 6.8
Cc1onc(-c2ccccc2)c1NC(=O)Nc1ccc(OC(F)F)cc1 | · | 0.999 | 2* | -100.1 | · | 0.1
O=C(NCCCN1CCCC1=O)C1CCCO1 (centres undefined) | 0.0 | 1.03 | 0.99 | 1.0 | 1 | -2.7
CC(=O)Nc1ccc(C2=NN(c3ccccc3)C(c3ccccc3)C2)cc1 (centres undefined) | · | 1.42 | 2.34* | -133.6 | · | -42.2
COc1cccc(NC(=O)Nc2cc(NC(=O)Nc3cccc(OC)c3)c(C)nc2C)c1 | 9.2 | 1.19 | 2.03* | -102.7 | 0.9 | -18.8
C[C@H](CO)N1C[C@H](C)[C@@H](CN(C)C(=O)Nc2ccc(C(F)(F)F)cc2)Oc2ccc(NC(=O)Nc3ccc4c(c3)OCO4)cc2C1=O | · | 0.929 | 2.38* | -138.5 | · | 7.1
Cc1c(C)n(Cc2ccccc2)c2ccc(C(=O)OCCCN(C)C)cc12 | -120.3 | 0.971 | 1.09 | -8.6 | 2.2* | 2.9
COc1ccccc1N1CCN(C(=O)C(=O)c2cn(CC(=O)N3CCOCC3)c3ccccc23)CC1 | · | 1.15 | 1.14 | -14.2 | · | -15.0
CC(C)(C)c1ccc(C(=O)NC(=O)COC(=O)c2ccc(Br)o2)cc1 | · | 1.2 | 1.06 | -6.5 | · | -19.7
Cc1ccc(SCc2nc3ccccc3n2CC(=O)Nc2ccccc2)cc1 | 0.3 | 1.03 | 2.36* | -135.8 | 1 | -3.0
Cc1noc(C)c1C(=O)Nc1ccc(S(=O)(=O)N2CCC(C)CC2)cc1 | · | 1.12 | 0.494 | 50.6* | · | -11.6
COC(=O)c1ccc(C(=O)NC2CCSc3ccccc32)cc1 (centres undefined) | · | 0.967 | 0.922 | 7.8 | · | 3.3
C[C@@H]1CN([C@@H](C)CO)C(=O)Cc2cc(NC(=O)Nc3cccc4ccccc34)ccc2O[C@@H]1CN(C)Cc1ccc(C(F)(F)F)cc1 | · | 1.01 | 2.14* | -114.2 | · | -1.1
